Source: paper PMC2191018 (The Journal of Experimental Medicine, 1993)
Like-named read-outs stand apart in the source and are kept apart here. Values belong to the substance of their own block, whether it stands above or below them.

Columns and labels:
[1] = test system: TCR of biotin-YIPSAEK(IASA)I-specific CTL clones; conditions: different cell types; cited from earlier work
Kd molecule [2] = conditions: cited from earlier work
CTL clone N9 = experiment: 51Cr-release CTL recognition assay, clone N9; format: cell-based, mouse
In short: (§1)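 Test peptide derivatives were titrated in threefold dilutions on P815 target cells in a 51Cr-release assay at an E/T ratio of 3:1, run 4 h at 37°C. Specific lysis = 100 × (experimental − spontaneous)/(total − spontaneous). Relative antigenic activity = concentration of the reference photoprobe giving 50% maximal lysis divided by that of the variant.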

N9 TCR / Kd molecule = experiment: Inhibition of N9 TCR photoaffinity labeling by competitor peptides and mAbs; format: binding, mouse; conditions: competitor peptide at 300-fold molar excess; N9 cells; SDS-PAGE 10%, nonreducing
Kd molecule [3] = experiment: Kd photoaffinity labeling on CTL clones; format: binding, mouse; conditions: UV irradiation, Kd immunoprecipitated, SDS-PAGE 10%, reducing
In short: (§2)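 Live CTL clone cells were washed into DMEM with 0.5% FCS and 10 mM Hepes. They were incubated with biotinylated 125I-IASA photoprobe (~2,000 Ci/mmol) plus human β2m, 4-5 h at 37°C in 5% CO2, then UV irradiated at 312 nm for 5 min at 4°C. Cells were lysed in 0.7% NP-40 with leupeptin, PMSF and iodoacetamide. Kd (mAb 20-8-4S) or TCR-α/β (H57-597) was immunoprecipitated and run on 10% reducing SDS-PAGE.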

[4] = test system: TCR of biotin-YIPSAEK(IASA)I-specific CTL clones; experiment: TCR photoaffinity labeling on living CTL clones; format: binding, mouse; conditions: for TCR photoaffinity labeling: 4-5 h 37 C, UV 312 nm 5 min, TCR immunoprecipitated, SDS-PAGE
In short: as §2

[5] = test system: biotin-YIPSAEK(IASA)I-specific CTL clones; experiment: CTL recognition of peptide derivatives, statements over several clones; format: cell-based, mouse
In short: as §1

Kd molecule [6] = conditions: compared with isomeric IASA-YIPSAEK(biotin)I or the parent derivative; cited from earlier work

Substance: IASA-YIPSAEK(biotin)I
TCR photoaffinity labeling [1]: failsto label
Kd photoaffinity labeling (Kd molecule [2]): selectively labeled the Kd molecules

Substance: biotin-YIPSAEK(BA)I
recognition by clone N9 compared with the original conjugate (CTL clone N9; clone N9, only clone among the eight to recognize this variant): as efficientlyas the original

Substance: biotin-YIPSAEK (4-azido benzoic acid [ABA]I [biotin-YIPSAEK(ABA)I]
efficiency of recognition relative to the original photoprobe (CTL clone N9; clone N9, versus biotin-YIPSAEK(IASA)I): about 50 times

Substance: YIPSAEKI [PbCS 253-260]
effect on N9 TCR labeling by biotin-YIPSAEK(125IASA)I (N9 TCR / Kd molecule): abolished

Kd photoaffinity labeling (Kd molecule [3]; clone N1): slightly reduced
Kd photoaffinity labeling (Kd molecule [3]; clone N4): efficient
Kd photoaffinity labeling (Kd molecule [3]; clone N6): efficient
Kd photoaffinity labeling (Kd molecule [3]; clone N9): efficient
Kd photoaffinity labeling (Kd molecule [3]; clone N11): slightly reduced
Kd photoaffinity labeling (Kd molecule [3]; clone O1): efficient
Substance: lZSlASA-YIPSAEK(biotin)I [125IASA-YIPSAEK(biotin)I]

Substance: biotin-YIPSAEK(125IASA)I
TCR photoaffinity labeling ([4]; clone N1): No significant TCR labeling
TCR photoaffinity labeling ([4]; clone N4): showed TCR photoaffinity labeling
TCR photoaffinity labeling ([4]; clone N9): showed TCR photoaffinity labeling
photoaffinity-labeled TCR chain ([4]; clone N9, two-dimensional gel electrophoresis): labeled both chains
TCR photoaffinity labeling ([4]; clone N11): showed TCR photoaffinity labeling
TCR photoaffinity labeling ([4]; clone O1): No significant TCR labeling
TCR photoaffinity labeling ([4]; clone O7): No significant TCR labeling
TCR photoaffinity labeling ([4]; clone O11): No significant TCR labeling

Substance: biotin-YIPSAEK(IASA)I
recognition by clone O8 ([5]; additional clone 08, data not shown): recognized
Kd photoaffinity labeling (Kd molecule [2]): could not
binding to Kd molecules (Kd molecule [6]): bound equally efficiently

Substance: biotin-YIPSAEK(ASA)I
improvement of recognition on removal of the iodine from the IASA group ([5]; the other four clones, versus biotin-YIPSAEK(IASA)I): 6-12 fold
